Assay outcomes deposited in PubChem by several laboratories.
The list is not random: actives were taken first. Their share in the collection is about 1.8%.
PG9 binder: PG9 antibody binding by small molecule; hit rate 0.43% among 360,000; inhibition, % at 6.7 µM; TR-FRET gp120-PG9 antibody binding; AID 624416; in the data active = inhibition above about 8.5%
Rin1 Abl inh: inhibitors of human Rin1-Abl protein interaction; P00519+Q13671; TR-FRET Rin1/Abl binding, biochemical; inhibition, % at 7.35 µM; hit rate 0.4% among 360,000; AID 588664; in the data active = inhibition above about 5%, passing the limit was not always enough
Rev-erbA mod: modulators of human Rev-erb alpha DNA binding; P20393; Rev-erbα–FITC-DNA binding, fluorescence polarization, 90 min; activity, % at 10 µM; hit rate 0.79% among 370,000; AID 1259318;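 active = activity above about 14%, limit read from the data; passing the limit was not always enough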
TbMetRS inhib: Trypanosoma brucei MetRS inhibition. AID 624268. purified T. brucei MetRS, ATP depletion, Kinase-Glo luminescence. hit rate 0.4% among 360,000. inhibition, % at 11.9 µM;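 active = inhibition above a per-plate cutoff of the control wells' mean inhibition plus 3 SD, cut at about 5.5% in these data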
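Assay system: T. brucei methionyl-tRNA synthetase, purified | Medium: HEPES buffer with MgCl2, KCl, DTT, spermine, BSA, pyrophosphatase | Compound: 11.9 µM single point | Incubation: 15 min enzyme-compound preincubation, 2 h reaction, 10 min detection, 25 °C | Measured by: Kinase-Glo luciferase luminescence reporting remaining unconsumed ATP | Measure: % inhibition normalized to control-well medians | Replication: Singlicate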
NR1D1 mod conf: Rev-erb alpha (human) modulation, hit confirmation; shares compounds with Rev-erbA mod; Rev-erb alpha FITC-DNA binding, fluorescence polarization, 90 min; activation, % at 25 µM; hit rate 61% among 3,000;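 active = activation at or above a set limit, or at least 3 SD above the negative control mean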
RORg DNA counter: affects RORgamma DNA binding in a Rev-erb alpha counter-screen. hit rate 8% among 910. purified RORgamma protein-FITC-DNA binding, fluorescence polarization. IC50, µM. shares compounds with Rev-erbA mod;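 active = Compounds whose fitted half-maximal concentration for disrupting protein-DNA binding is below 10 micromolar; the record names Rev-erb in its text, so the target is in doubt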
Large screens that a line does not name were inactive (follow-up assays come after a bar, where shown).

COC(=O)C1CCN(C(=O)c2cc3c(=O)n4cccc(C)c4nc3n2Cc2ccccc2)CC1	Rev-erbA mod 39.5 | NR1D1 mod conf 23.4
N#CCCN1CCCc2cc(N=Nc3ccc(C(F)(F)F)cc3)ccc21	Rev-erbA mod 17.5 | NR1D1 mod conf 21.9
COc1ccc(NC(=O)C2Cc3c(-c4cccc(F)c4)ccnc3O2)cn1 (configuration not stated)	none
O=c1c2ccccc2c(-c2ccccc2)nn1Cc1c(Cl)cccc1Cl	none
O=c1c2ccccc2c(-c2ccccc2)nn1-c1cc(Cl)cc(Cl)c1	Rev-erbA mod 31.0 | NR1D1 mod conf inactive
CCOC(=O)N1CCN(C(=O)C[C@@H]2C[C@@]3(C(=O)OC)CCCCC=C3N(Cc3ccc(Cl)cc3Cl)C2=O)CC1	none (no result: Rin1 Abl inh)
O=C(Nc1ccc(Oc2ncnc3cc(Cl)ccc23)nc1)c1cccs1	Rev-erbA mod 55.1 | NR1D1 mod conf 27.4
Cc1cccc(C(=O)OCC(=O)c2cccc(Br)c2)c1O	Rev-erbA mod 19 | NR1D1 mod conf inactive
COc1ccc(C2=NN(C(=O)CSc3nc(=O)n4cccc(C)c4n3)C(c3ccc(C)cc3)C2)cc1 (configuration not stated)	Rev-erbA mod 39.3 | NR1D1 mod conf inactive
CNC(=O)/C(C#N)=C/c1c(N2CCN(c3ccc(OC)cc3)CC2)nc2c(C)cccn2c1=O	none
COc1cc(OC)c(C(=O)OCC(=O)Nc2ccc(N3CCOCC3)cc2)cc1OC	none
COc1ccc(-c2cc(CCC(=O)N3CCN(c4cc(C)ccc4C)CC3)on2)cc1	none
O=C1c2ccccc2NC(c2ccc(-c3ccccc3F)o2)N1O (configuration not stated)	Rev-erbA mod 23.7 | NR1D1 mod conf 20.7
CCOC(=O)c1c(-c2ccccc2)csc1NC(=O)c1ccc(S(=O)(=O)N2CC(C)OC(C)C2)cc1 (configuration not stated)	none
COc1ccc(-n2c3c(cc(C(=O)NCC(=O)c4ccccc4)c2=O)C(=O)CC(C)(C)C3)cc1	Rev-erbA mod 18.8 | NR1D1 mod conf inactive
COc1ccc(-n2nc(C(=O)NCC(=O)Nc3cc(OC)ccc3OC)c3ccccc3c2=O)cc1	none
O=C(CSc1nnc(Cn2c(=O)sc3ccccc32)n1-c1ccccc1)N1CCCC1	none
CCCCc1ccc(NC(=O)COC(=O)c2ccc3ncsc3c2)cc1	Rev-erbA mod 17 | NR1D1 mod conf inactive
NC(=O)c1c(NC(=O)c2ccccc2)sc2c1CCc1ccccc1-2	Rev-erbA mod 47 | NR1D1 mod conf 18
COc1cc(-c2cc(-c3ccc(N)cc3)[nH]c(=O)c2C#N)cc(OC)c1OC	Rev-erbA mod 25.0 | NR1D1 mod conf inactive
O=C(CSc1nc2ccccc2nc1N1CCCCC1)N1CCN(C(c2ccccc2)c2ccc(Cl)cc2)CC1 (configuration not stated)	Rev-erbA mod 19 (no result: PG9 binder, Rin1 Abl inh, TbMetRS inhib) | NR1D1 mod conf 21
CC(C)Cc1nc2sc3c(=O)[nH]cnc3c2c2c1CCCC2	none
Cc1c(Cl)cccc1NC(=O)Cn1cc(C(F)(F)F)cc(Cl)c1=O	Rev-erbA mod 44 | NR1D1 mod conf 43 | RORg DNA counter inactive
COc1cccc(-c2cc(-c3cccnc3)c(C#N)c(N)n2)c1	none
Clc1ccc(-n2cccc2CN2CCc3c([nH]c4ccccc34)C2c2ccccn2)nc1 (configuration not stated)	none
COc1ccc(NC(=O)NNC(=O)COc2ccc3cc(Br)ccc3c2)cc1	Rev-erbA mod 16 | NR1D1 mod conf inactive
Cc1cc(C)c2nc(SCC(=O)Nc3cc(C)on3)c(C)cc2c1	none
O=S(=O)(c1ccc(C(F)(F)F)cc1)N1CCCc2nc(-c3ccc(F)cc3)ccc21	none (no result: Rin1 Abl inh, TbMetRS inhib)
Cc1cc(C)nc(NS(=O)(=O)c2ccc(N/C=C/C(=O)c3ccc(Cl)c(Cl)c3)cc2)n1	Rev-erbA mod 32 | NR1D1 mod conf 19
CN1CCS/C1=C/C=C1\SC(=S)N(CC(=O)O)C1=O	Rev-erbA mod 301.9 | NR1D1 mod conf 246.3 | RORg DNA counter inactive
O=C(c1ccccc1F)N(Cc1ccc2c(c1)OCO2)Cc1cc2cc3c(cc2n2nnnc12)OCO3	Rev-erbA mod 34.0 | NR1D1 mod conf inactive
Cc1nnc(NCCc2ccccc2)c2ccccc12	none
CCN(CC)C(=O)CC[C@H]1CC[C@]2(CCCN(S(=O)(=O)C3CCCCC3)C2)O1	none (no result: PG9 binder, Rin1 Abl inh, TbMetRS inhib)
O=C(c1cccc(Br)c1)c1nc2ccccc2[nH]c1=O	none
CCCCCn1c(NC(=O)c2ccco2)c(S(=O)(=O)c2ccc(C)cc2)c2nc3ccccc3nc21	none
CC(=O)Nc1cccc(NC(=O)CS(=O)(=O)c2cn(CC(=O)N3CCCC3)c3ccccc23)c1	none
COc1cccc(CCNC(=O)CCc2nnc(Cc3cc(OC)ccc3OC)o2)c1	none
CCOC(=O)C(=CNc1nc2ccc(C(=O)OCC)cc2s1)C(=O)OCC	Rev-erbA mod 35 | NR1D1 mod conf 19
NS(=O)(=O)c1ccc(CCNC(=O)c2ccc3c(c2)N(Cc2ccccc2)CCS3)cc1	Rev-erbA mod 39.3 | NR1D1 mod conf inactive
Cc1cc(C)cc(OCC(=O)OC/C(O)=C(\C#N)c2nc3ccccc3[nH]2)c1	none
N#Cc1c2ncn(CC(=O)c3ccc(Br)cc3)c(=O)c2c2n1CCC2	Rev-erbA mod 17 | NR1D1 mod conf inactive
COc1ccccc1C(=O)COC(=O)c1ccc(-n2cnnn2)cc1	none
Cc1cc(C)n2nc(CNS(=O)(=O)c3ccc(C(C)(C)C)cc3)nc2n1	none
COc1ccc(CN2C(=O)N3Cc4ccc(C)cc4C3CS2(=O)=O)cc1 (configuration not stated)	none (no result: PG9 binder, Rin1 Abl inh, TbMetRS inhib)
CC(C)c1ccc(NC(=O)C2Cc3c(-c4cccc(C(N)=O)c4)ccnc3O2)cc1 (configuration not stated)	none
Cc1ccc(C2CC(c3cccs3)=NN2C(=O)CSc2nc(=O)n3cc(C)ccc3n2)cc1 (configuration not stated)	Rev-erbA mod 26.7 | NR1D1 mod conf 18.3
CN1CCS/C1=C/C=C1/SC(=S)N(Cc2ccccc2)C1=O	Rev-erbA mod 188.0 | NR1D1 mod conf 168.8 | RORg DNA counter inactive
O=C(COc1ccc([N+](=O)[O-])cc1)NNC(=O)Nc1ccc([N+](=O)[O-])cc1	none
CCOC(=O)c1ccc(NC(=O)COc2cc(=O)n(CC)c3ccccc23)cc1	Rev-erbA mod 28 | NR1D1 mod conf 27
COC(=O)c1ccccc1NC(=O)c1cn(-c2ccc(C)c(C)c2)c(=O)c2ccccc12	Rev-erbA mod 42 | NR1D1 mod conf 48 | RORg DNA counter inactive
CCOC(=O)/C(=C/C=C1\Sc2cc(OCC)c(OCC)cc2N1CC)C(C)=O	Rev-erbA mod 31.7 | NR1D1 mod conf inactive
O=c1[nH]cnc2cc(-c3ccc(Br)cc3)sc12	Rev-erbA mod 26 | NR1D1 mod conf inactive
CC(=O)c1cccc(OCC(O)CNCCOc2ccc(C)cc2)c1 (configuration not stated)	none
Cc1cc(C)nc(NS(=O)(=O)c2ccc(N/C=C\C(=O)c3ccc(Cl)cc3)cc2)n1	none
COC[C@@H]1CCCN1c1ccc2c(c1)O[C@H]1CCN(C1)S2(=O)=O	none (no result: PG9 binder, Rin1 Abl inh, TbMetRS inhib)
